Compounds with a hit are over-represented: about 2.9% of the library has one in this group of screens.
CHO-K1 Ca PAM: counter-screen for M1 PAMs: effect in parental CHO-K1 cells | 0.02% of 360,000 active | AID 602247 | activation, % at 3 µM | ATP EC20, Fluo-8 calcium fluorescence; 0% at ATP EC20, 100% at ATP max;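 active means activation above the run cutoff, the mean activation of all test compounds plus 3 SD, cut at about 40% in these data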;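 further: peak over basal fluorescence ratio in a 140 s read after ATP addition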
CHO-K1 Ca ag: nonselective activator or artifact in parental CHO-K1 cells | activation, % at 3 µM | AID 602248 | 0.48% of 360,000 active | Fluo-8 calcium fluorescence; scaled to maximal ATP response, vehicle zero; in the data active means activation above about 15%;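 further: untransfected CHO-K1 host cells lacking M1 receptor as counterscreen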
CHO parental Ca: signal in parental CHO cells, OX1R antagonist counter-screen; parental CHO-K1, ATP-induced calcium, Fluo-8 fluorescence; inhibition, % at 5.6 µM; 0.63% of 330,000 active; AID 463079;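 active means inhibition above that plate's mean sample inhibition plus 3 SD, cut at about 26% in these data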;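 further: 0% = ATP-challenged DMSO wells and 100% = DMSO wells without ATP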
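Test system: untransfected parental CHO cell line. Compound: one dose, 5.6 µM nominal. Detection: intracellular calcium via Fluo-8 no-wash fluorescent dye. Measure: % inhibition. Benchmarks: ATP-challenged DMSO wells low, unchallenged DMSO wells high.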
CHO-K1 Ca antag: counter-screen for M1 antagonists: effect in parental CHO-K1 cells; ATP-induced calcium, Fluo-8 fluorescence; inhibition, % at 3 µM; 0.6% of 360,000 active; AID 602250;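 active means inhibition above a per-plate cutoff, the plate's mean sample inhibition plus 3 SD, cut at about 24% in these data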;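 further: 0% = DMSO plus EC80 ATP and 100% = DMSO alone without ATP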
OX1R antag-1: human HCRTR1 antagonism. CHO/OX1R cells, Fluo-8 calcium fluorescence, orexin A. AID 434989. 0.43% of 330,000 active. O43613. inhibition, % at 5 µM;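 active means inhibition above its plate's threshold, mean inhibition of all tested compounds on the plate plus 3 SD, cut at about 37% in these data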;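 further: 0% = orexin A challenge wells and 100% = SB-334867-A antagonist wells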
Target sequence (O43613 whole entry, looked up): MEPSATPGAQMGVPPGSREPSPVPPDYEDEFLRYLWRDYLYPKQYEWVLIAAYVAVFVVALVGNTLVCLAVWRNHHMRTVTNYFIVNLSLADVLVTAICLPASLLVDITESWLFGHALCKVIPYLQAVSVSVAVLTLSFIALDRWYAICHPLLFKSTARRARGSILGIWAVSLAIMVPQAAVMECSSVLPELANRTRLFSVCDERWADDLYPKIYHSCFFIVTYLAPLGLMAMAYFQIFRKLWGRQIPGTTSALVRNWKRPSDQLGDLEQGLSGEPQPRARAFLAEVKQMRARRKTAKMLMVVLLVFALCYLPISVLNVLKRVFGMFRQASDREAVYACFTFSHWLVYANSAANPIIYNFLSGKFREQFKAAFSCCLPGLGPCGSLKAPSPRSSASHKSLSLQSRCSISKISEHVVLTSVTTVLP
OX1R antag-2: blocks the human orexin 1 receptor | OX1R-expressing cells, FRET antagonist read-out | inhibition, % at 6.6 µM | 1.8% of 330,000 active; in the data active means inhibition mostly above about 38%, no sharp cut-off; inactive means mostly below about 40%;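 further: 0% = agonist challenge alone and 100% = reference antagonist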
* = called active by the depositor; x = not tested or not shown.

SMILES	CHO-K1 Ca PAM	CHO-K1 Ca ag	CHO parental Ca	CHO-K1 Ca antag	OX1R antag-1	OX1R antag-2
CCN1CCN(C(=O)Cc2ccccc2OC)CC1	12	1	-9	-12	-5	19
O=S(=O)(c1cc(Cl)cc(Cl)c1)N1Cc2cc(N3CCOCC3)ccc2-n2nncc2C1	5	0	x	13	x	x
O=[N+]([O-])c1ccccc1-c1cc(-c2ccccc2)cc(-c2ccccc2)[n+]1Cc1ccccc1Cl	x	x	68*	x	70*	34
COc1cccc(N2CCN(Cc3ccc(Cl)cc3)CC2)c1	13	0	-10	-8	-10	-4
COC(=O)C(O)(c1ccc(NC(=S)NC(=O)c2ccc(Cl)cc2Cl)cc1)C(F)(F)F (centres undefined)	-7	5	20	7	21	26
CCOC(=O)[C@]12Cc3cc(C)ccc3[C@H]1N(C1CCCCC1)C(=O)c1cc(OC)ccc12	8	3	x	25*	x	x
O=C(c1cccn2c(=O)c3ccc(Cl)cc3nc12)N1CCC2(CC1)OCCO2	21	1	-6	-8	-5	17
Cc1cnc(NC(=O)CN2CCCCC2)s1	4	0	-3	-8	-11	-3
COc1cc2c(cc1OC)[C@@H]1C(=O)c3ccc4c(c3O[C@@H]1CO2)C[C@H](C(C)C)O4	-6	10	60*	29*	12	57
O=C(COC(=O)Cc1ccccc1)NC12CC3CC(CC(C3)C1)C2	-1	0	-9	-3	-6	15
CCC(C)N1CCN(C(=O)Cc2ccccc2)CC1 (centres undefined)	-8	0	-1	25*	-16	19
CCN(CC)c1ccc(/C=C2\C(=O)NC(=S)N(c3ccc(OC)cc3OC)C2=O)o1	17	23*	4	-2	0	31
O=[N+]([O-])/C=C1/NCCN1Cc1ccc(Cl)nc1	-14	0	-2	26*	-8	11
COc1cc(C=C2C(=O)NC(=O)NC2=O)ccc1OCc1ccc([N+](=O)[O-])cc1	18	5	x	-10	x	x
CC[C@@]1(O)C(=O)OCc2c1cc1n(c2=O)Cc2cc3c(NC(=O)CN)cccc3nc2-1	7	1	-6	-9	11	38*
COc1cc(/C=C(/C)[N+](=O)[O-])ccc1OCc1ccccc1Cl	15	1	54*	2	37	29
Cc1ccc(CC(=O)N2CCN(Cc3ccccc3)CC2)cc1	17	1	-8	-13	-30	8
COc1ccc(N2C(=O)NC(=O)/C(=C\c3cn(C)c4ccccc34)C2=O)cc1	37	32*	-4	42*	-9	6
CC(=O)N(C)CC#CCN1CCCC(CO)C1 (centres undefined)	-13	0	-13	-5	-6	-15
CCN1/C(=C\C=C\C2=[N+](CC)c3ccccc3C2(C)C)C(C)(C)c2ccccc21	-24	313*	100*	94*	108*	22
CCCNS(=O)(=O)c1ccc(OCC(=O)N2CCN(Cc3ccc4c(c3)OCO4)CC2)c(C)c1	-18	4	1	-1	-14	23
C[C@](N)(CCP(=O)(O)O)C(=O)O	-11	0	1	25*	-4	8
CCOC(=O)C(O)(c1ccc(NC(=S)NC(=O)c2ccc(Cl)cc2Cl)c(C)c1)C(F)(F)F (centres undefined)	-2	14	50*	20	47*	11
COC(=O)Cn1cc(/C=C2\C(=O)NC(=O)N(c3ccc(OC)cc3)C2=O)c2ccccc21	10	3	-4	-5	-23	0
CCN(CC)c1ccc(C=C2C(=O)N(C)C(=S)N(C)C2=O)o1	22	5	4	-8	4	32
SMILES	CHO-K1 Ca PAM	CHO-K1 Ca ag	CHO parental Ca	CHO-K1 Ca antag	OX1R antag-1	OX1R antag-2
Cc1ccc2c(c1N)C(=O)c1ccccc1C2=O	-9	8	4	12	19	40*
COc1cc2c(cc1OC)C1C(=O)c3ccc4c(c3OC1CO2)CC(C(C)C)O4 (centres undefined)	-12	8	x	14	x	x
COc1ccccc1CC(=O)N1CCN(CCc2ccccc2)CC1	-24	1	0	25*	-10	11
O=C(c1c[nH]cc1-c1ccccc1)c1cccc2ccccc12	0	1	40*	12	41	25
CCN(CC)c1ccc(/C=C2\C(=O)NC(=S)N(C)C2=O)o1	5	19*	10	1	-5	55*
COc1ccc(N2C(=O)/C(=C/c3ccc(N(C)C)o3)C(=O)NC2=S)cc1	7	4	10	0	0	38*
O=c1[nH]c2ccccc2n1C1CCN(C(CCc2ccccc2)c2nnnn2-c2ccc3c(c2)OCCO3)CC1 (centres undefined)	14	4	x	8	x	x
CCCn1c(C)c(C(=O)c2cccc3ccccc23)c2ccccc21	-13	0	16	14	-29	22
CCN1CCC(O)(c2ccccc2)C(C(=O)c2ccccc2)C1 (centres undefined)	16	0	-6	-6	-12	14
COc1cccc(N2C(=O)/C(=C/c3ccc(C)o3)C(=O)NC2=S)c1	14	1	1	-9	0	-10
NC(=O)c1ccsc1NC(=O)COC(=O)Cc1ccccc1	-7	11	-1	25*	26	11
O=C1NC(=O)N(c2ccc3c(c2)OCO3)C(=O)/C1=C/c1ccc(N2CCCCC2)o1	21	4	-2	-8	-5	61*
CCOC(=O)C(O)(c1ccc(NC(=S)NC(=O)c2ccc(Cl)cc2Cl)cc1)C(F)(F)F (centres undefined)	8	8	57*	16	71*	19
O=C1OCc2cc(N=Nc3c(O)[nH]c(=O)[nH]c3=O)ccc21	13	1	-7	-9	-1	42*
CC[C@@]1(O)C(=O)OCc2c1cc1n(c2=O)Cc2cc3ccccc3nc2-1	x	x	-8	x	-5	55
CCC1(OC(=O)CN)C(=O)OCc2c1cc1n(c2=O)Cc2cc3ccccc3nc2-1 (centres undefined)	11	0	-13	-7	-8	56*
Cc1nc2cc([N+](=O)[O-])ccc2c(=O)n1-c1ccccc1[N+](=O)[O-]	5	1	-9	5	-19	53*
Cc1nc2cc([N+](=O)[O-])ccc2c(=O)n1-c1ccc(Br)cc1	22	1	-12	-9	-7	13
COc1cccc(C2(O)CCN(Cc3ccncc3)CC2)c1	-8	0	0	24*	-7	10
COC(=O)[C@@]1(Sc2ccc(C)cc2)CC(=O)N(P(=O)(OC)OC)[C@@H]1c1ccccc1	10	1	x	-13	x	x
CCN(CC)c1ccc(/C=C/[N+](=O)[O-])cc1	-2	60*	51*	31*	53*	48
